In series [1] the target is T1, Palmitoleoyl-protein carboxylesterase NOTUM (Homo sapiens, UniProt Q6P988, C330S). The class given is cell-based.
The nature of series [2]: Efflux ratio of apparent permeability in dog MDCK-MDR1 cells. The format is ADME, cell-based, Canis lupus familiaris.
Series [3] is described as follows: Intrinsic clearance in mouse liver microsomes. Particulars: read-out: CLH. The class given is ADME, Microsome. Background: Liver microsomes are vesicles of endoplasmic reticulum, rich in cytochrome P450 enzymes.
Series [4] is described as follows: Apparent permeability across basolateral to apical membrane in dog MDCK-MDR1 cells. The class given is ADME, cell-based, Canis lupus familiaris.
Series [5] in a line: Apparent permeability across apical to basolateral membrane in dog MDCK-MDR1 cells. The class given is ADME, cell-based, Canis lupus familiaris.
The nature of series [6]: Stability of the compound in citrate buffer at pH 4 measured up to 24 hrs by UPLC-MS analysis. The class given is physicochemical. The conditions noted are these: pH 4, 24 h. In outline:
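Incubated in 0.1 M citrate buffer at pH 4 and sampled at several time points up to 24 h. The parent amide was monitored by UPLC-MS.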

Series [7] has as its target T1, Palmitoleoyl-protein carboxylesterase NOTUM. The class given is ADME, cell-based. Particulars: 72 h.

The values that follow come from ChEMBL document CHEMBL4610015, “Scaffold-hopping identifies furano[2,3-d]pyrimidine amides as potent Notum inhibitors” (Bioorg Med Chem Lett, 2020).

Where only a bound is given, the exact number is not on record here.

T1 sequence (Q6P988 20-496 C330S limits assumed): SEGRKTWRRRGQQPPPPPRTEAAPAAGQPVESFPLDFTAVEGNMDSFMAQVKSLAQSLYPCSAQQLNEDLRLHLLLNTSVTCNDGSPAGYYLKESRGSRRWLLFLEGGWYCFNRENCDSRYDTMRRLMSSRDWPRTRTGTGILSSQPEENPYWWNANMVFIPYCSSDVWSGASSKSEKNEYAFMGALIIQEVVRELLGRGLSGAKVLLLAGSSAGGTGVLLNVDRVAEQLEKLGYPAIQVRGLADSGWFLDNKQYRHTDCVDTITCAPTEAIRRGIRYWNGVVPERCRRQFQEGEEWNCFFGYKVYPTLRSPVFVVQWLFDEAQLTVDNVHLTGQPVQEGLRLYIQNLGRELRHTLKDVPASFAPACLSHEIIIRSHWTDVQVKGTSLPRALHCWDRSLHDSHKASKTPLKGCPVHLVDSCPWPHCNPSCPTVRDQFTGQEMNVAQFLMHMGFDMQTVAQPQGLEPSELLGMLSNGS

A word on the IC50: it is the midpoint of a concentration-inhibition curve. For `Cc1sc2ncnc(SCC(=O)O)c2c1Cl`, in series [1], the IC50 turned out to be 3 nM.

The efflux ratio is a quotient of directional permeabilities that is used to spot active efflux. Usually Papp B→A stands for the apparent permeability from the basolateral to the apical side of a cell layer. Broadly, the Papp A→B is how fast a substance crosses the layer from the apical side. `O=C(CSc1ncnc2c(C3CC3)c(Cl)sc12)N1CCn2cnnc2C1`: the IC50 in series [1] worked out at 1.1 nM. Also, in series [2], the efflux ratio came out at 98. Besides, the microsomal CLint in series [3] came to 29 µL/min/mg. In series [4], the Papp B→A is 93 ×10⁻⁶ cm/s. The Papp A→B in series [5] amounted to 0.95 ×10⁻⁶ cm/s.

On to `O=C1CN(C(=O)CSc2ncnc3c(C4CC4)c(Cl)sc23)CCN1`, for which, in series [2], the efflux ratio was 8.2. Moreover, the microsomal CLint in series [3] came out at 24 µL/min/mg. In series [4], the Papp B→A is 65 ×10⁻⁶ cm/s. In series [5], the Papp A→B stood at 7.9 ×10⁻⁶ cm/s.

Turning to `Cc1sc2ncnc(SCC(=O)N3CCn4cnnc4C3)c2c1Cl`, the Stability result in series [6] and in series [7] was “Stable” each time.

With `O=C1CN(C(=O)CSc2ncnc3c(C4CC4)c(Cl)sc23)CN1`, in series [2], the efflux ratio turned out to be 3.7. Moreover, in series [3], the microsomal CLint came out at 19 µL/min/mg. Besides, the Papp B→A in series [4] worked out at 14 ×10⁻⁶ cm/s. In series [5], the Papp A→B turned out to be 3.8 ×10⁻⁶ cm/s.

`O=C(CSc1ncnc2c(C3CC3)c(Cl)sc12)N1CCOCC1`: the efflux ratio in series [2] stood at 0.95. The microsomal CLint in series [3] is greater than 500 µL/min/mg. Besides, the Papp B→A in series [4] came out at 38 ×10⁻⁶ cm/s. In series [5], the Papp A→B is 40 ×10⁻⁶ cm/s.

Take `Cc1sc2ncnc(SCC(=O)N3CC(=O)N(C)C3)c2c1Cl`: the Stability entry in series [6] and in series [7] was “Stable” each time.
